Calls of active or inactive are those of the source. The rule behind the calls is not given here.
How the values were obtained:
[1] = Half life in H2O/MeOH buffered with HEPES/NaCl at pH 7.4 in presence of alkyl radical scavenger TEMPOR by 31P[1H]-NMR analysis; format: physicochemical; conditions: for half-life: H2O/MeOH buffered with HEPES/NaCl; for t1/2: buffer
U-87 MG = assay: Cytotoxicity against human U87MG cells assessed as reduction in cell survival measured after 72 hrs by MTT assay; format: functional, cell-based, U-87MG ATCC; conditions: for Activity: U-87MG ATCC
How it was run: (§1)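 MTT viability on 2D cultures, U87-MG in DMEM and U251-MG in EMEM with […], both with 10% FBS and Pen Strep. 5000 cells seeded, then 72 h exposure to 500, 250, 100, 50, 25, 10 and 5 μM (DMSO at most […]). MTT 0.5 mg/mL for 1 h, formazan in DMSO read at 550 nm. Survival as % of control. IC50 determined graphically. At least triplicate.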

[2] = Dissociation constant, pKa of the compound in 1:1 v/v D2O/CD3OD by 1H-NMR spectrometric method; format: physicochemical
How it was run: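 Samples in D2O/CD3OD (1:1 v/v) were adjusted with DCl/NaOD to a series of pH* values, read on a meter calibrated with non-deuterated standards, and 1H-NMR was recorded at 400 MHz. Imidazole proton chemical shifts were plotted against pH* and fitted sigmoidally. The pKa* was converted by pH = 0.929 pH* + 0.42.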

[3] = n-octanol/phosphate buffered saline partition coefficient, log D of the compound at pH 7.4 by shake-flask method; format: physicochemical
How it was run: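 Shake-flask partition between pre-saturated n-octanol and PBS at pH 7.4. The aqueous phase was quantified by RP-HPLC on a 4.6 × 50 mm column, eluting with CH3CN/H2O (each with 0.1% TFA) from 10:90 to 100:0 over 10 min.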

[4] = Half life in H2O/MeOH buffered with Na2CO3/NaHCO3 at pH 10.3 in presence of alkyl radical scavenger TEMPOR by 31P[1H]-NMR analysis; format: physicochemical; conditions: buffer, pH 10.3
[5] = Half life in H2O/MeOH buffered with HCl/KCl at pH 2.2 in presence of alkyl radical scavenger TEMPOR by 31P[1H]-NMR analysis; format: physicochemical; conditions: buffer
[6] = Stability in H2O/MeOH buffered with HEPES/NaCl at pH 7.4 assessed as temperature; format: physicochemical; conditions: buffer
[7] = Drug homolysis in H2O/MeOH buffered with HCl/KCl at pH 2.2 assessed as activation energy in presence of alkyl radical scavenger TEMPOR by 31P[1H]-NMR analysis
[8] = Drug homolysis in H2O/MeOH buffered with Na2CO3/NaHCO3 at pH 10.3 assessed as rate constant by measuring nitroxide level in presence of alkyl radical scavenger TEMPOR by 31P[1H]-NMR analysis
[9] = Drug homolysis in H2O/MeOH buffered with Na2CO3/NaHCO3 at pH 10.3 assessed as activation energy in presence of alkyl radical scavenger TEMPOR by 31P[1H]-NMR analysis
U-251 [10] = assay: Cytotoxicity against human U251MG cells assessed as reduction in cell survival measured after 72 hrs by MTT assay; format: functional, cell-based; how it was run: as §1
[11] = Drug homolysis in H2O/MeOH buffered with HCl/KCl at pH 2.2 assessed as rate constant by measuring nitroxide level in presence of alkyl radical scavenger TEMPOR by 31P[1H]-NMR analysis
[12] = Drug homolysis in H2O/MeOH buffered with HEPES/NaCl at pH 7.4 assessed as activation energy in presence of alkyl radical scavenger TEMPOR by 31P[1H]-NMR analysis
[13] = Drug homolysis in H2O/MeOH buffered with HEPES/NaCl at pH 7.4 assessed as rate constant by measuring nitroxide level in presence of alkyl radical scavenger TEMPOR by 31P[1H]-NMR analysis
U-251 [14] = assay: Cytotoxicity against human U251MG cells assessed as reduction in cell survival at IC50 measured after 72 hrs in presence of alkyl radical scavenger troxerutin by MTT assay; format: functional, cell-based
How it was run: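 U251-MG cells in EMEM (10% FBS, Pen Strep, […]) were exposed for 72 h to alkoxyamine together with an equal concentration of the alkyl radical scavenger troxerutin. Survival was read by MTT (0.5 mg/mL, 1 h, OD 550 nm) as % of control, and compared with alkoxyamine alone. At least triplicate.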

CCOP(=O)(OCC)C(N(OC(C)c1cc[n+](C)cc1)C(C)(C)C)C(C)(C)C (stereo not given)
half-life [1]: 0.75 h | IC50 (U-87 MG): 250 µM

CCOP(=O)(OCC)C(N(OC(C)c1ccncc1)C(C)(C)C)C(C)(C)C (stereo not given)
pKa ([2]; 1:1 v/v D2O/CD3OD, read-out: pKa): 4.7

CCOP(=O)(OCC)C(N(OC(C)c1ncc[nH]1)C(C)(C)C)C(C)(C)C (stereo in doubt; form 1) [listing 1 of 2 here]
t1/2 [1]: 81 h | logD ([3]; octanol/water): 4.1 | t1/2 [4]: 312 h | t1/2 [5]: 5 h | pKa [2]: 6.04

CCOP(=O)(OCC)C(N(OC(C)n1cc[n+](C)c1)C(C)(C)C)C(C)(C)C (stereo in doubt; form 1) [listing 1 of 2 here]
t1/2 [1]: 5 yr | T [6]: 100 °C | logD ([3]; octanol/water): -0.1 | IC50 (U-87 MG): 25 to 380 µM

CCOP(=O)(OCC)C(N(OC(C)c1cn(C)c[n+]1C)C(C)(C)C)C(C)(C)C (stereo in doubt; form 1) [listing 1 of 2 here]
half-life [1]: 25 h | T [6]: 70 °C | logD ([3]; n-octanol/phosphate buffered saline, read-out: logD): 0.8 | IC50 (U-87 MG): 25 to 380 µM

CCOP(=O)(OCC)C(N(OC(C)c1n(C)cc[n+]1C)C(C)(C)C)C(C)(C)C (stereo in doubt; form 1) [listing 1 of 2 here]
t1/2 [1]: 10 h | T [6]: 70 °C | logD ([3]; octanol/water): -0.2 | IC50 (U-87 MG): 25 to 380 µM

CCOP(=O)(OCC)C(N(OC(C)c1c[nH]cn1)C(C)(C)C)C(C)(C)C (stereo in doubt; form 1)
Ea [7]: 28.5 kcal/mol | Kdiss [8]: 1.53 ×10⁻⁴ /s | Ea [9]: 29.4 kcal/mol | Activity (U-251 [10]): Dose-dependent effect | Kdiss [11]: 5.23 ×10⁻⁴ /s | Activity (U-87 MG): Dose-dependent effect | Ea [12]: 29.2 kcal/mol | Kdiss [13]: 2.08 ×10⁻⁴ /s

CCOP(=O)(OCC)C(N(OC(C)c1cn(C)c[n+]1C)C(C)(C)C)C(C)(C)C (stereo in doubt; form 1) [listing 2 of 2 here]
Activity (U-251 [10]): Dose-dependent effect | Activity (U-87 MG): Dose-dependent effect | Ea [12]: 27.7 kcal/mol | Kdiss [13]: 5.73 ×10⁻⁴ /s

CCOP(=O)(OCC)C(N(OC(C)c1cn(C)cn1)C(C)(C)C)C(C)(C)C (stereo in doubt; form 1)
Ea [7]: 28.3 kcal/mol | Kdiss [8]: 4.89 ×10⁻⁵ /s | Ea [9]: 30.2 kcal/mol | Activity (U-251 [10]): Dose-dependent effect | Kdiss [11]: 7.84 ×10⁻⁴ /s | Activity (U-87 MG): Dose-dependent effect | Ea [12]: 29.8 kcal/mol | Kdiss [13]: 8.58 ×10⁻⁵ /s

CCOP(=O)(OCC)C(N(OC(C)c1n(C)cc[n+]1C)C(C)(C)C)C(C)(C)C (stereo in doubt; form 1) [listing 2 of 2 here]
Activity (U-251 [10]): Dose-dependent effect | Activity (U-87 MG): Dose-dependent effect | Ea [12]: 27.1 kcal/mol | Kdiss [13]: 1.27 ×10⁻³ /s

CCOP(=O)(OCC)C(N(OC(C)c1ncc[nH]1)C(C)(C)C)C(C)(C)C (stereo in doubt; form 1) [listing 2 of 2 here]
Ea [7]: 26.7 kcal/mol | Kdiss [8]: 1.97 ×10⁻⁴ /s | Ea [9]: 29.2 kcal/mol | Activity (U-251 [10]): Dose-dependent effect | Kdiss [11]: 7.47 ×10⁻⁴ /s | Activity (U-87 MG): Dose-dependent effect | Ea [12]: 28.4 kcal/mol | Kdiss [13]: 2 ×10⁻⁴ /s

CCOP(=O)(OCC)C(N(OC(C)c1nccn1C)C(C)(C)C)C(C)(C)C (stereo in doubt; form 1)
Ea [7]: 26.2 kcal/mol | Kdiss [8]: 4.31 ×10⁻⁴ /s | Ea [9]: 28.7 kcal/mol | Activity (U-251 [10]): Dose-dependent effect | Kdiss [11]: 1.51 ×10⁻³ /s | Activity (U-87 MG): Dose-dependent effect | Ea [12]: 27.8 kcal/mol | Kdiss [13]: 4.76 ×10⁻⁴ /s

CCOP(=O)(OCC)C(N(OC(C)n1cc[n+](C)c1)C(C)(C)C)C(C)(C)C (stereo in doubt; form 1) [listing 2 of 2 here]
Activity (U-251 [14]): Active | Activity (U-251 [10]): Dose-dependent effect | Activity (U-87 MG): Dose-dependent effect | Ea [12]: 32.3 kcal/mol | Kdiss [13]: 2.84 ×10⁻⁵ /s

CCOP(=O)(OCC)C(N(OC(C)c1cn(C)cn1)C(C)(C)C)C(C)(C)C (stereo in doubt; form 2)
t1/2 [1]: 528 h | logD ([3]; octanol/water): 3.8 | t1/2 [4]: 1680 h | t1/2 [5]: 170 h | pKa [2]: 6.56

From ChEMBL document CHEMBL4339209, “Chemical modifications of imidazole-containing alkoxyamines increase C-ON bond homolysis rate: Effects on their cytotoxic properties in glioblastoma cells” (Bioorg Med Chem, 2019)
